High-throughput results deposited in PubChem by Broad Institute.
Only some compounds are listed: those with a hit (about 3.5% of all), similar ones and a draw of the others.
ERAP1 inh: blocks human ERAP1 aminopeptidase activity. Q9NZ08. recombinant ERAP1, Leu-AMC fluorescence, 60 min. inhibition, % at 10.7 µM. 0.15% of 340,000 active. AID 652197;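 active means mean replicate inhibition of at least 30%, or all replicates individually reaching that 30% level; inactive means mean below 30% and not every replicate reaching it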;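 further: 0% = neutral control wells and 100% = L-leucinethiol positive control wells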
Target sequence (Q9NZ08 whole entry, looked up): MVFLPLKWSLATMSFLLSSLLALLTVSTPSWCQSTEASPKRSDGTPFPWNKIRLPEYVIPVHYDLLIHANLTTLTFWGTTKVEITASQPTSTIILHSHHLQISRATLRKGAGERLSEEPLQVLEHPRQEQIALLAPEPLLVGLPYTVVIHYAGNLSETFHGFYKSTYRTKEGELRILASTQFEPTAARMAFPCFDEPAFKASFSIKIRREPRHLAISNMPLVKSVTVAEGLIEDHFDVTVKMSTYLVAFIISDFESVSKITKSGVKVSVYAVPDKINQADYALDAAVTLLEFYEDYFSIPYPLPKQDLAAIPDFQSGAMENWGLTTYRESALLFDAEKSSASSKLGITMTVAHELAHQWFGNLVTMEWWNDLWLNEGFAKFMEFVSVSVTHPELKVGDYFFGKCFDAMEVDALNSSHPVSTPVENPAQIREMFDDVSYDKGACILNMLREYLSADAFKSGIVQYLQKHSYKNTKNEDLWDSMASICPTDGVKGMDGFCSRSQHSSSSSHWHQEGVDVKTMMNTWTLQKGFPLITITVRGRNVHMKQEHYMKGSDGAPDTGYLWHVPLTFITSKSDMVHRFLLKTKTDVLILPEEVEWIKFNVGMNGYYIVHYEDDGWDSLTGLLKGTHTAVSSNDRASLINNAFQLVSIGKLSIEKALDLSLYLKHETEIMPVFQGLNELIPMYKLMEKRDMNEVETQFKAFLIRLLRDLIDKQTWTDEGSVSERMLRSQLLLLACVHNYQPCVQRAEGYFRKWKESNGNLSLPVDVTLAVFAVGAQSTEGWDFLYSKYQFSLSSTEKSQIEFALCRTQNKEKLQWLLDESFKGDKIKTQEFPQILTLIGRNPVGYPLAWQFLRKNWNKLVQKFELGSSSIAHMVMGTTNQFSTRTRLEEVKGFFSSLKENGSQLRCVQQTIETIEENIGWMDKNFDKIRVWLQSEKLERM
Wnt bcat act: activates Wnt/beta-catenin signaling in a reporter cell assay; activator, plate reader; activation, % at 9.35 µM; 1.2% of 300,000 active; in the data active means activation above about 30%, passing the limit was not always enough; inconclusive means no clear call, values can overlap the other calls;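 further: 0% = neutral control wells and 100% = positive control wells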
esBAF inh: blocks esBAF chromatin remodeling in mouse ES cells; 2% of 350,000 active; reporter increase, % at 12.5 µM; AID 602393; Bmi1-luciferase knock-in reporter, 24 h; 100% = twice the neutral-well signal; in the data active means activation above about 40%; inconclusive means no clear call, values can overlap the other calls;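 further: 0% = median of the plate's neutral control wells and 100% = double that signal; a rise in the Bmi1 reporter signal indicates esBAF inhibition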
Env fusion inh: HIV envelope-mediated fusion inhibition; HeLa-JRFL Env/CEM21 cell fusion, luciferase; inhibition, % at 12.3 µM; 1.1% of 360,000 active; AID 651610;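 active means mean replicate inhibition score of at least 50 and every replicate individually at or above 50; inconclusive means only one of the two criteria met; inactive means mean below 50 and not all replicates reaching 50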;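 further: 0% = plate neutral controls and 100% = maraviroc near 300 nM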
Cneo AK release: Cryptococcus neoformans lysis via adenylate kinase release; 0.2% of 360,000 active; lysis activity, % at 15 µM; C. neoformans lysis, adenylate kinase release luminescence, 4 h; normalised: neutral wells 0, clomiphene wells 100;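 active means mean lysis activity across replicates of at least 80%, whatever share of replicates individually reach that level; inactive means mean lysis activity below 80%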
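Assay system: Cryptococcus neoformans yeast cells / Dosing: single-point compound dose / Timing: 4 h at 37 °C static, read 1 h later / Measured by: luminescence of released adenylate kinase using an AK detection reagent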
MITF TRPM1 HTS: activators of MITF-driven TRPM1 promoter activity in SK-MEL-5 cells; SK-MEL-5 TRPM1-promoter luciferase, 24 h; % of positive control, neutral wells = 0; activation, % at 12.5 µM; 0.75% of 300,000 active; AID 588334;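 active means mean activation of at least 80% with every replicate also reaching 80%; inconclusive means mean reaches 80% but some replicate falls short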;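 further: 0% = neutral control wells and 100% = parthenolide positive control wells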
* marks the source's active call; other numbers are inactive results; [ ] = dose if it differs, or a comment.

Results for COc1ccc(CN(C)C[C@H]2Oc3ccc(NS(C)(=O)=O)cc3CC(=O)N([C@@H](C)CO)C[C@H]2C)cc1 ?
ERAP1 inh: 13; esBAF inh: -4; Env fusion inh: -43[16.7 µM]; Cneo AK release: 81*

What do the screens show for `O=C(CSc1nc(-c2ccco2)cc(C(F)(F)F)n1)Nc1ccccc1C(F)(F)F`?
Wnt bcat act: 1; esBAF inh: -4; Env fusion inh: 74*; Cneo AK release: 7; MITF TRPM1 HTS: 0

What do the screens show for `COCC(=O)N1C[C@H](C)[C@H](OC)CN(C)C(=O)c2ccc(NC(=O)NC(C)C)cc2OC[C@@H]1C`?
ERAP1 inh: 2; esBAF inh: -14; Cneo AK release: 80*

Results for O=C(C[C@@H]1CC[C@@H]2[C@H](COC[C@H](O)CN2C(=O)c2ccccc2F)O1)N1CCN(c2ccccc2)CC1 ?
ERAP1 inh: -1; esBAF inh: 6; Cneo AK release: -1

What do the screens show for `CN1CCN(/C=N/c2sc3c(c2C#N)CCCCC3)CC1`?
esBAF inh: 81*; Cneo AK release: -2; MITF TRPM1 HTS: 66

What do the screens show for `Cc1cccc(C(=O)OCC(=O)N2CCCCCC2)c1C`?
ERAP1 inh: -3; Wnt bcat act: 34*; esBAF inh: 64*; Env fusion inh: -70; Cneo AK release: 3; MITF TRPM1 HTS: 79

How did C[C@@H]1CN([C@@H](C)CO)C(=O)c2cccc(N(C)C)c2O[C@H]1CN(C)S(C)(=O)=O do in these assays?
ERAP1 inh: 0; esBAF inh: -1; Env fusion inh: 4[16.7 µM]; Cneo AK release: 1

What do the screens show for `O=C(O)c1cc([N+](=O)[O-])ccc1NCc1ccccc1`?
ERAP1 inh: 3; Wnt bcat act: 1; Env fusion inh: 13; MITF TRPM1 HTS: -3

What do the screens show for `C#CCN1C(=O)S/C(=C\c2ccc(-c3ccc(C(=O)O)cc3C)o2)C1=O`?
ERAP1 inh: 6; Wnt bcat act: 16; esBAF inh: 86*; Env fusion inh: -117; Cneo AK release: 0; MITF TRPM1 HTS: 47

What do the screens show for `Cc1[nH]n(C(N)=S)c(=O)c1N=Nc1ccc(Br)cc1`?
ERAP1 inh: -2; Wnt bcat act: 40*; esBAF inh: 35; Env fusion inh: -59; Cneo AK release: 1; MITF TRPM1 HTS: 41

Results for COc1ccc(NC(=O)C=C(C)C)cc1Cl ?
esBAF inh: 8; Cneo AK release: -4; MITF TRPM1 HTS: 69

How did CC(=O)N1[C@@H]2c3ccc(/C=C/c4ccccc4)c(=O)n3C[C@H]1[C@H](CO)[C@H]2C(=O)N1CCOCC1 do in these assays?
ERAP1 inh: 88*

Results for CN(c1ccc(C(=O)NCCSC(C)(C)C)cc1)S(=O)(=O)c1ccccc1 ?
ERAP1 inh: -6; Wnt bcat act: 44*; esBAF inh: 0; Env fusion inh: 3; Cneo AK release: 5; MITF TRPM1 HTS: 7

Results for Cc1ccc(NC(=O)CSc2nnc(-c3cccnc3)s2)cc1 ?
Wnt bcat act: -4; Env fusion inh: -16; Cneo AK release: 5; MITF TRPM1 HTS: 8

What do the screens show for `CNC[C@H]1Oc2c(NC(=O)c3cc(C)nn3C)cccc2C(=O)N([C@@H](C)CO)C[C@H]1C`?
ERAP1 inh: 1; esBAF inh: 0; Cneo AK release: -2

What do the screens show for `Cc1ccc(C)c(OCc2cc(C(=O)N3C[C@@H](C)O[C@@H](C)C3)no2)c1`?
ERAP1 inh: 1; Wnt bcat act: 37*; esBAF inh: 76*; Env fusion inh: -62; Cneo AK release: -2; MITF TRPM1 HTS: 125*

Results for CC(C)(C)CC(=O)Nc1nnc(-c2cccs2)s1 ?
Wnt bcat act: 52*; esBAF inh: 48*; Env fusion inh: -128; Cneo AK release: 0; MITF TRPM1 HTS: 44

How did CCc1nnc(NC(=O)c2sc3nc4c(cc3c2N)CCCCC4)s1 do in these assays?
ERAP1 inh: -10; Wnt bcat act: inconclusive; Env fusion inh: -101; MITF TRPM1 HTS: 61

Results for COCC(=O)Nc1ccc2c(c1)[C@H]1C[C@H](CC(=O)NCc3ccc(-c4ccccc4)cc3)O[C@H](CO)[C@H]1O2 ?
ERAP1 inh: -4; esBAF inh: 17; Env fusion inh: 3[16.7 µM]; Cneo AK release: 4

Results for COCC(=O)N1C[C@@H]2[C@H](c3ccccc31)[C@H](CO)N2Cc1ccccc1F ?
ERAP1 inh: 2; esBAF inh: -5; Cneo AK release: -1

How did CC(C)(C)c1cc(NC(=O)c2cccs2)no1 do in these assays?
ERAP1 inh: -6; Wnt bcat act: 31*; esBAF inh: -9; Env fusion inh: -127; Cneo AK release: -8; MITF TRPM1 HTS: 63

How did O=C1C(=NO)CCCc2ccccc21 do in these assays?
ERAP1 inh: -2; Wnt bcat act: -2; esBAF inh: 14; Cneo AK release: -1; MITF TRPM1 HTS: 8

How did C[C@@H]1CN([C@@H](C)CO)C(=O)c2cc(NC(=O)Nc3ccc4c(c3)OCO4)ccc2O[C@@H](C)CCCCO[C@H]1CN(C)Cc1ccncc1 do in these assays?
ERAP1 inh: 2; esBAF inh: 57*; Env fusion inh: 20[16.7 µM]; Cneo AK release: -1

How did Cc1ccc(OC(=O)COc2ccccc2C)c(-n2nc3ccccc3n2)c1 do in these assays?
Wnt bcat act: 18; esBAF inh: 27; Env fusion inh: -120; Cneo AK release: 0; MITF TRPM1 HTS: 60

How did C[C@H](CO)N1C[C@H](C)[C@H](CN(C)S(=O)(=O)c2cn(C)cn2)OCc2cn(nn2)CCCC1=O do in these assays?
ERAP1 inh: -6; esBAF inh: -2; Cneo AK release: 53

Results for Cc1ccc2nc(C(O)C(O)c3nc4ccc(C)cc4[nH]3)[nH]c2c1 (centres undefined) ?
Wnt bcat act: 27; esBAF inh: 43*; Env fusion inh: -76; Cneo AK release: -2

What do the screens show for `O=C(N/N=C/C(Br)=C/c1ccccc1)c1cccs1`?
ERAP1 inh: 5; Wnt bcat act: inconclusive; Env fusion inh: -233; MITF TRPM1 HTS: 63

Results for CNC[C@H]1Oc2ccc(NC(=O)Nc3cccc4ccccc34)cc2CC(=O)N([C@H](C)CO)C[C@H]1C ?
ERAP1 inh: -3; esBAF inh: 0; Env fusion inh: 5[16.7 µM]; Cneo AK release: 39

Results for COc1ccc(OCC(=O)N2CCN(S(=O)(=O)c3ccccc3[N+](=O)[O-])CC2)cc1 ?
ERAP1 inh: -2; Wnt bcat act: -1; esBAF inh: -1; Env fusion inh: 5; MITF TRPM1 HTS: -7

How did CCOC(=O)Cc1c(C)nc2c(-c3cccc(Br)c3)cnn2c1C do in these assays?
ERAP1 inh: 5; Wnt bcat act: -2; Env fusion inh: 7; MITF TRPM1 HTS: -2
